Measured values from EPA's CvTdb concentration-time database.

Assays:
Hamster = test: concentration in plasma after dosing; settings: dosed: 2,4-Dichlorophenoxyacetic acid, 8.0 mg/kg, iv, Male, Syrian Golden
Outline: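 Sampling and analytical methods are those of each source and frequently went unreported. The concentration-versus-time and amount-versus-time points were compiled from published in vivo toxicokinetic studies and two structured collections. Most were digitised from plot screenshots with WebPlotDigitizer, with others copied from tables, in the reported units.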

Rat [1] = test: concentration in plasma after dosing; settings: dosed: 2-Hydroxy-4-methoxybenzophenone, 100 mg/kg, oral, Female, F344
Mouse [2] = test: concentration in plasma after dosing; settings: dosed: 2-Hydroxy-4-methoxybenzophenone, 100 mg/kg, oral, Female, B6C3F1
Rat [3] = test: concentration in plasma after dosing; settings: dosed: 2-Hydroxy-4-methoxybenzophenone, 500 mg/kg, oral, Male, F344
Rat [4] = test: concentration in plasma after dosing; settings: dosed: 2-Hydroxy-4-methoxybenzophenone, 250 mg/kg, oral, Female, F344
Rat [5] = test: concentration in plasma after dosing; settings: 6 h; dosed: 2-Hydroxy-4-methoxybenzophenone; 500 mg/kg; oral; Male; F344
Rat [6] = test: concentration in plasma after dosing; settings: dosed: 2-Hydroxy-4-methoxybenzophenone, 100 mg/kg, oral, Female, F344; remark: listed apart in the source
Mouse [7] = test: concentration in plasma after dosing; settings: 0.25 h; dosed: 2-Hydroxy-4-methoxybenzophenone; 500 mg/kg; oral; Female; B6C3F1
Rat [8] = test: concentration in plasma after dosing; settings: dosed: Methyleugenol, 37 mg/kg, oral, Male, F344/N
Rat [9] = test: concentration in brain after dosing; settings: 12 h; dosed: Perfluorohexane-1-sulphonic acid – potassium salt; 16 mg/kg; oral; Female; F344
Rat [10] = test: concentration in liver after dosing; settings: 1200 h; dosed: Perfluorohexane-1-sulphonic acid – potassium salt; 16 mg/kg; oral; Male; Harlan Sprague Dawley
Rat [11] = test: concentration in liver after dosing; settings: 528 h; dosed: Perfluorohexane-1-sulphonic acid – potassium salt; 16 mg/kg; oral; Female; F344
Rat [12] = test: concentration in brain after dosing; settings: 24 h; dosed: Perfluorohexane-1-sulphonic acid – potassium salt; 16 mg/kg; oral; Female; F344
Rat [13] = test: concentration in liver after dosing; settings: 6 h; dosed: Perfluorohexane-1-sulphonic acid – potassium salt; 16 mg/kg; oral; Female; Harlan Sprague Dawley
Rat [14] = test: concentration in kidney after dosing; settings: 12 h; dosed: Perfluorohexane-1-sulphonic acid – potassium salt; 16 mg/kg; oral; Female; Harlan Sprague Dawley
Rat [15] = test: concentration in kidney after dosing; settings: 96 h; dosed: Perfluorohexane-1-sulphonic acid – potassium salt; 16 mg/kg; oral; Female; Harlan Sprague Dawley
Rat [16] = test: concentration in plasma after dosing; settings: 0.5 h; dosed: Primidone; 80 mg/kg; oral; Female; F344
Rat [17] = test: concentration in plasma after dosing; settings: 0.25 h; dosed: Primidone; 80 mg/kg; oral; Female; Harlan Sprague-Dawley
Rat [18] = test: concentration in plasma after dosing; settings: 22 h; dosed: Primidone; 130 mg/kg; oral; Female; F344
Rat [19] = test: concentration in plasma after dosing; settings: 1.5 h; dosed: Primidone; 80 mg/kg; oral; Male; F344
Rat [20] = test: concentration in plasma after dosing; settings: dosed: Pyridine, 5 mg/kg, oral, Male, F344
Rat [21] = test: concentration in plasma after dosing; settings: 2 min; dosed: Pyridine; 10 mg/kg; iv; Male; F344
Rat [22] = test: concentration in plasma after dosing; settings: dosed: Pyridine, 5 mg/kg, iv, Male, F344
Rat [23] = test: concentration in plasma after dosing; settings: dosed: Pyridine, 5 mg/kg, iv, Male, F344; remark: listed apart in the source
Rat [24] = test: concentration in brain after dosing; settings: 3 h; dosed: alpha-Thujone; 50 mg/kg; oral; Female; Harlan Sprague Dawley
Rat [25] = test: concentration in brain after dosing; settings: 5 min; dosed: alpha-Thujone; 50 mg/kg; oral; Female; Harlan Sprague Dawley
Rat [26] = test: concentration in brain after dosing; settings: 5 min; dosed: alpha-Thujone; 25 mg/kg; oral; Male; Harlan Sprague Dawley
Rat [27] = test: concentration in plasma after dosing; settings: 2 min; dosed: alpha-Thujone; 25 mg/kg; oral; Female; Harlan Sprague Dawley
Rat [28] = test: concentration in plasma after dosing; settings: 5 min; dosed: alpha-Thujone; 25 mg/kg; oral; Male; Harlan Sprague Dawley
Rat [29] = test: concentration in plasma after dosing; settings: 6 h; dosed: alpha-Thujone; 50 mg/kg; oral; Female; Harlan Sprague Dawley
Rat [30] = test: concentration in plasma after dosing; settings: 0.5 h; dosed: alpha-Thujone; 25 mg/kg; oral; Male; Harlan Sprague Dawley
Rat [31] = test: concentration in plasma after dosing; settings: 1.5 h; dosed: alpha-Thujone; 25 mg/kg; oral; Male; Harlan Sprague Dawley
Rat [32] = test: concentration in plasma after dosing; settings: 10 min; dosed: alpha-Thujone; 25 mg/kg; oral; Male; Harlan Sprague Dawley
Rat [33] = test: concentration in plasma after dosing; settings: 0.5 h; dosed: alpha-Thujone; 50 mg/kg; oral; Female; Harlan Sprague Dawley

O=C(O)COc1ccc(Cl)cc1Cl [2,4-Dichlorophenoxyacetic acid]
Hamster
Settings | concentration in plasma [µg/mL]
0.25 h | 13.5
0.5 h | 7.69

O=C(c1ccccc1)c1ccc(O)cc1O [2,4-Dihydroxybenzophenone]
Settings | concentration in plasma [µg/mL]
Mouse [2], 0.25 h | 0.276
Mouse [2], 2 h | 0.0923
Mouse [2], 2.5 min | 0.0637
Mouse [2], 10 min | 0.13
Rat [1], 3 h | 0.0674
Rat [1], 10 min | 0.0583
Rat [3], 0.5 h | 0.236
Rat [3], 12 h | 0.151
Rat [4], 0.25 h | 0.473
Rat [4], 4 h | 0.068
Rat [6], 3 h | 0.059
Rat [6], 10 min | 0.126

Settings | concentration in plasma [µg/mL]
Mouse [7] | 2.69
Rat [5] | 0.285

C=CCc1ccc(OC)c(OC)c1 [Methyleugenol]
Rat [8]
Settings | concentration in plasma [µg/mL]
2 h | 0.032
10 min | 0.268

O=S(=O)([O-])C(F)(F)C(F)(F)C(F)(F)C(F)(F)C(F)(F)C(F)(F)F.[K+] [Perfluorohexane-1-sulphonic acid – potassium salt]
Settings | concentration in brain [ng/g] | concentration in kidney [ng/g] | concentration in liver [ng/g]
Rat [9] | 1520 | – | –
Rat [10] | – | – | 10900
Rat [11] | – | – | 20900
Rat [12] | 1390 | – | –
Rat [13] | – | – | 48400
Rat [14] | – | 25000 | –
Rat [15] | – | 6720 | –

CCC1(c2ccccc2)C(=O)NCNC1=O [Primidone]
Settings | concentration in plasma [µg/mL]
Rat [16] | 40.3
Rat [17] | 12.5
Rat [18] | 1.7
Rat [19] | 35

c1ccncc1 [Pyridine]
Settings | concentration in plasma [µg/mL]
Rat [20], 1 h | 2.53
Rat [20], 8 h | 1.39
Rat [22], 0.05 h | 4.92
Rat [22], 4 h | 1.44
Rat [23], 0.5 h | 2.59
Rat [23], 8 h | 0.881

Settings | concentration in plasma [µg/mL]
Rat [21] | 10.1

CC(C)[C@]12CC(=O)[C@H](C)[C@H]1C2 [alpha-Thujone]
Settings | concentration in brain [ng/g] | concentration in plasma [µg/mL]
Rat [24] | 858 | –
Rat [25] | 996 | –
Rat [26] | 1220 | –
Rat [27] | – | 0.0106
Rat [28] | – | 0.104
Rat [29] | – | 0.169
Rat [30] | – | 0.324
Rat [31] | – | 0.13
Rat [32] | – | 0.248
Rat [33] | – | 0.475
